The text below walks through data of BindingDB's records for doi:10.1021/jm970159v (National Taiwan University, 1998).

Test [1] concerns the target D(3) dopamine receptor (Homo sapiens, UniProt P35462). The test is described as follows: Compound is evaluated for binding affinity towards recombinant human Dopamine receptor D3 using [3H]spiperone in CHO cells at 10 uM. Put shortly: (§1)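 Single-concentration screen at 10 µM in contract radioligand binding assays. Records whether inhibition of specific radioligand binding stayed below 50%.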

Test [2] addresses Histamine H1 receptor (Cavia porcellus, UniProt P31389). The test is described as follows: Compound is evaluated for binding affinity towards Histamine H1 receptor using [3H]pyrilamine in guinea pig lung at 10 uM. Put shortly: as §1
Test [3] deals with Sigma non-opioid intracellular receptor 1 (Cavia porcellus) (UniProt Q60492). Description: Compound is evaluated for binding affinity towards Sigma receptor using [3H]pentazocine in guinea pig brain.
Sequence of Sigma non-opioid intracellular receptor 1 (Cavia porcellus) (Q60492 whole entry, looked up): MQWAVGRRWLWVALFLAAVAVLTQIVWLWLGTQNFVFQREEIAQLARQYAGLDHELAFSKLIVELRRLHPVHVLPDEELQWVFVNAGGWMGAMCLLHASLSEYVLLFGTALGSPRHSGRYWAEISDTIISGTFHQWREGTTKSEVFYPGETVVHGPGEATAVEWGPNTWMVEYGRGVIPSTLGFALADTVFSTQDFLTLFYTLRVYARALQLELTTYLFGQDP

Sequence of Histamine H1 receptor (P31389 whole entry): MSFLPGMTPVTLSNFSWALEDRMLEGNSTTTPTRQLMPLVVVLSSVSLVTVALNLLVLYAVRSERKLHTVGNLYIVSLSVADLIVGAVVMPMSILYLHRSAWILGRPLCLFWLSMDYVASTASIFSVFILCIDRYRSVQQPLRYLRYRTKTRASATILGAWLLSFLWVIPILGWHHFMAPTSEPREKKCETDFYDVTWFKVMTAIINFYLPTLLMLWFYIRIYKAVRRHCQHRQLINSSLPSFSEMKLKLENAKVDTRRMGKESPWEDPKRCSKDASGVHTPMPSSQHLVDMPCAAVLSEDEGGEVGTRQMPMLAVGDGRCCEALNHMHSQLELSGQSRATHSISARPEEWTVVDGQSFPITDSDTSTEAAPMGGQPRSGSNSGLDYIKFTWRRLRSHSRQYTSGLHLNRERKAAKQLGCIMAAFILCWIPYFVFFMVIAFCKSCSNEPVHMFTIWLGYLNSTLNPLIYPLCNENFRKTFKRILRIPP
Sequence of D(3) dopamine receptor (P35462 as listed by the source): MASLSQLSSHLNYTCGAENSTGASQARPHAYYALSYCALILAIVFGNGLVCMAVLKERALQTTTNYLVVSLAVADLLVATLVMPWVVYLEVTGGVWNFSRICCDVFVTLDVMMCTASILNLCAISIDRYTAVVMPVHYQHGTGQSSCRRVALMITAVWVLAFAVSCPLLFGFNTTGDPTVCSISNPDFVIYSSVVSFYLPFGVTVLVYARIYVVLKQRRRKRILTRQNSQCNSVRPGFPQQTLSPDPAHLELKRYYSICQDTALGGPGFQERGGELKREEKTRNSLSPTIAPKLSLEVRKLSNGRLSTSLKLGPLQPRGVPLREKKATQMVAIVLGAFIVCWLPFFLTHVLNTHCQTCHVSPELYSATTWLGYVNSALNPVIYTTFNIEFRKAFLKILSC

By Ki is commonly meant the equilibrium dissociation constant of an inhibitor or competing ligand from its target. In the case of `COc1ccccc1N1CCN(C[C@H]2CN=C3c4ccccc4N=C(SC)N32)CC1`, the Ki in test [1] and in test [2] was above 10 µM throughout. As to `COc1ccccc1N1CCN(CC2CN3C(=O)Nc4ccccc4C3=N2)CC1` (stereo not drawn) [2-[4-(2-Methoxy-phenyl)-piperazin-1-ylmethyl]-2,6-dihydro-3H-imidazo[1,2-c]quinazolin-5-one], the affinity in test [3] corresponds to a Ki of 4 µM. Same read-out and setting: the figure for `COc1ccccc1N1CCN(Cc2cn3c(=O)[nH]c4ccccc4c3n2)CC1` [2-[4-(2-Methoxy-phenyl)-piperazin-1-ylmethyl]-6H-imidazo[1,2-c]quinazolin-5-one] is 0.743 µM; for `Oc1nc2ccccc2c2ncc(CN3CCN(c4ccccc4Cl)CC3)n12` [3-[4-(2-Chloro-phenyl)-piperazin-1-ylmethyl]-6H-imidazo[1,2-c]quinazolin-5-one] it is 1.5 µM. The same measure, in the same setting: the figure for `COc1ccccc1N1CCN(CC2CN=C3c4ccccc4NC(=O)N32)CC1` (stereo not drawn) [3-[4-(2-Methoxy-phenyl)-piperazin-1-ylmethyl]-2,6-dihydro-3H-imidazo[1,2-c]quinazolin-5-one] is above 6.27 µM; for `COc1ccccc1N1CCN(Cc2cnc3c4ccccc4nc(O)n23)CC1` [3-[4-(2-Methoxy-phenyl)-piperazin-1-ylmethyl]-6H-imidazo[1,2-c]quinazolin-5-one] it is 6.52 µM. Same read-out and setting: the figure for `COc1ccccc1N1CCN(CCn2c(=O)[nH]c3ccccc3c2=O)CC1` [3-{2-[4-(2-Methoxy-phenyl)-piperazin-1-yl]-ethyl}-1H-quinazoline-2,4-dione] is above 10 µM.
